For data set [1], the target named is Aurora kinase B (Homo sapiens, UniProt Q96GD4). Nature of the data set: Binding affinity to Aurora kinase B catalytic domain by competition binding assay.
Data set [2] is described as follows: Clearance in athymic Nu/Nu rat at 15 mg/kg, iv administered using TPPW as vehicle. Set-up: dose 15 mg/kg, route intravenous. The conditions noted are these: in vivo. It counts as ADME, organism-based. The method, boiled down:
(§1)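 Plasma from K3 EDTA blood at 5, 15, 30 min, 1, 2, 4, 6, 24 h; acetonitrile extraction with internal standard, LC-MS/MS on C8 column, 5-95% ACN gradient with 0.05% formic acid.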

Data set [3] can be described thus: Clearance in athymic Nu/Nu rat at 50 mg/kg, iv administered using TPPW as vehicle. It counts as ADME, organism-based. Also on record: dose 50 mg/kg, route intravenous. To be noted: in vivo. The method, boiled down: as §1
Data set [4] can be described thus: Volume of distribution in Nu/Nu rat at 50 mg/kg, iv administered using TPPW as vehicle. It counts as ADME, organism-based. Also on record: dose 50 mg/kg, route intravenous. To be noted: in vivo. The method in brief: as §1
Data set [5] can be described thus: AUC (0 to infinity) in Nu/Nu rat at 15 mg/kg, iv administered using TPPW as vehicle. Also on record: dose 15 mg/kg, route intravenous, time infinity. To be noted: plasma. Type of data set: ADME, organism-based. The method, boiled down:
as §1

A short description of data set [6]: Half life in Nu/Nu rat at 5 mg/kg, iv administered using TPPW as vehicle. The conditions noted are these: in vivo. Set-up: dose 5 mg/kg, route intravenous. It counts as ADME, organism-based. The method, boiled down: as §1
Data set [7] concerns HCT-116. Nature of the data set: Antitumor activity against human HCT116 cells xenografted in iv dosed athymic nude rat assessed as tumor growth inhibition administered every other day from day 10 post tumor-injection for 3 weeks relative to vehicle treated control. It counts as functional, organism-based. The method, boiled down: (§2)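 Subcutaneous flank HCT-116 xenografts in nude rats; at Day 1 groups of 10 with mean tumor 301-306 mm³. Tail-vein iv in TPPW (2% Tween-80, 5% propylene glycol, 10% PG-400, 83% water) at 10 mL/kg, weight-adjusted: days 1,3,5,8,10,12,15,17,19 or days 1-4, 8-11, 15-18. Irinotecan control 100 mg/kg ip weekly ×3.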

Data set [8] deals with HCT-116. In words: Antitumor activity against human HCT116 cells xenografted in athymic nude rat assessed as tumor growth inhibition at 5 mg/kg, iv administered every other day from day 10 post tumor-injection for 3 weeks relative to vehicle treated control. It counts as functional. To be noted: read-out: TGI. The method, boiled down: as §2
(A xenograft is tissue or cells of one species grown in another, often human tumour cells in immunodeficient mice.)

Data set [9] concerns the target T1, Aurora kinase C (Homo sapiens, UniProt Q9UQB9).
T1 sequence (Q9UQB9 whole entry): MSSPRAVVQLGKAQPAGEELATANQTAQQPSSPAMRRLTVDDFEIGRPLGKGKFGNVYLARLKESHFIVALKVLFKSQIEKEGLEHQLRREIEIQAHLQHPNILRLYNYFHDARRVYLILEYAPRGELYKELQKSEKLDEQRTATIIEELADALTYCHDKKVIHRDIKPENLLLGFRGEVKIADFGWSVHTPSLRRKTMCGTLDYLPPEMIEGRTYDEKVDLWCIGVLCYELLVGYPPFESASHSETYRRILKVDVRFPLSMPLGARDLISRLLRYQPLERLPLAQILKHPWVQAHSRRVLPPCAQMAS
Nature of the data set: Binding affinity to Aurora kinase C.

pKd: −log10 of the molar value. Active and inactive are the calls of the source. The rule behind the calls is not given here.

Chain of Aurora kinase B (Q96GD4 whole entry, the tested form may be a part): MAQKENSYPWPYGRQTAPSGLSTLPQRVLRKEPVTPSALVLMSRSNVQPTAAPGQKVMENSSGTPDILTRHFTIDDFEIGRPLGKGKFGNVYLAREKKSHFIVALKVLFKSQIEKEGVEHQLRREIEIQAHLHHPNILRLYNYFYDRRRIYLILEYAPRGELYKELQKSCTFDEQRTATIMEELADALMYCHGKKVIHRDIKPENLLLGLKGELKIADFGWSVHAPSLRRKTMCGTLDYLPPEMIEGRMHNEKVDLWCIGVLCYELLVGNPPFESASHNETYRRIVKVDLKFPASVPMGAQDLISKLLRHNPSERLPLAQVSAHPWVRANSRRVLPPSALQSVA

With `Cc1cc(Nc2nc(Sc3ccc(NC(=O)CN4CC[C@@H](C(=O)N5CCC(F)(F)C5)C4)cc3)nn3cccc23)n[nH]1`, the pKd (as a rule, −log10 of the Kd, conventionally taken in molar units) is 8.77 in data set [1] and > 8.00 in [9]. The clearance (usually the volume of plasma or blood freed of the substance per unit of time) worked out at 0.75 L/h/kg in data set [2] and 0.314 L/h/kg in data set [3]. For the same molecule, in data set [4], the Vd (in general, a proportionality between amount in the body and measured concentration, not a real space) stood at 0.62 L/kg. Further, in data set [5], the AUC(0-inf) (as a rule, total exposure, with the tail of the curve extrapolated) was 34.4 µM·h. Moreover, the half-life – broadly, the time in which the quantity being followed falls by half – in data set [6] was 1.1 h. Further, the TGI result in data set [7] was “Active”. The inhibition in vivo at 5 mg/kg in data set [8] is 45%.

For the origin of these results see ChEMBL document CHEMBL2163334, “Discovery of highly potent and selective pan-Aurora kinase inhibitors with enhanced in vivo antitumor therapeutic index” (J Med Chem, 2012).
